Measured values taken from ChEMBL document CHEMBL1944608, “Design, synthesis and biological evaluation of novel 2-methylpyrimidine-4-ylamine derivatives as inhibitors of Escherichia coli pyruvate dehydrogenase complex E1” (Bioorg Med Chem, 2012).

Experiments:
[1] = Inhibition of Escherichia coli PDHC-E1 expressed in Escherichia coli TB1 using 2,6-dichlorophenolindophenol as substrate after 3 mins
Outline: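 MBP-fusion enzyme was expressed in E. coli TB1 grown in LB with 2% glucose and ampicillin at 37 °C to A600 0.6–0.8, then induced with 0.5 mM IPTG for 7 h at 25 °C. Protein was purified by MBP affinity to >95% purity and quantified by Bradford. The assay buffer was 50 mM K3PO4 pH 7.2 with 2.0 mM pyruvate substrate and 0.8 mM 2,6-DCIP. Enzyme and inhibitor were preincubated 3 min at 37 °C, and then ThDP was added to start the reaction. DCIP reduction was read at 600 nm. IC50 was obtained by fitting initial rates against varied inhibitor concentration to the Hill equation.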

Botrytis cinerea = assay: Antifungal activity against Botryotinia fuckeliana assessed as inhibition of mycelium growth at 100 ug/ml after 48 hrs; format: functional; conditions: read-out: GI
Outline: (§1)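 Poisoned-agar mycelial growth test. Compound mixed into medium and poured into dishes. Once solidified, plates were inoculated with a 5 mm mycelium disk, inverted and incubated at 28 °C for 48 h. Medium without sample served as blank. Mycelial elongation radius was measured in triplicate. Inhibition (%) = [(C − T)/C] × 100, where C and T are the mean mycelial diameters of the blank and the treated plates.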

[2] = Antifungal activity against Colletotrichum orbiculare assessed as inhibition of mycelium growth at 100 ug/ml after 48 hrs; format: functional; outline: as §1
Alternaria solani = assay: Antifungal activity against Alternaria solani assessed as inhibition of mycelium growth at 100 ug/ml after 48 hrs; format: functional; conditions: read-out: GI; outline: as §1
Rhizoctonia solani = assay: Antifungal activity against Rhizoctonia solani assessed as inhibition of mycelium growth at 100 ug/ml after 48 hrs; format: functional; conditions: read-out: GI; outline: as §1
Alternaria alternata = assay: Antifungal activity against Alternaria alternata Keissler assessed as inhibition of mycelium growth at 100 ug/ml after 48 hrs; format: functional; conditions: read-out: GI; outline: as §1
Fusarium graminearum = assay: Antifungal activity against Gibberella zeae assessed as inhibition of mycelium growth at 100 ug/ml after 48 hrs; format: functional; conditions: read-out: GI
Outline: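 Poisoned-medium plate test: compound mixed into molten medium and poured into dishes; once set, each plate was seeded with a 5 mm mycelium disk, inverted, and held at 28 °C for 48 h. The blank control was medium without sample, and tests were run in triplicate. Mycelial diameter was measured, and inhibition was taken as I = [(C − T)/C] × 100%, with C the mean blank diameter and T the mean treated diameter.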

SMILES: Cc1ncc(Cn2cc(COc3ccc(Cl)c(C)c3)nn2)c(N)n1
- IC50 [1]: 26.2 µM

SMILES: Cc1ncc(Cn2cc(COc3ccc(F)cc3Cl)nn2)c(N)n1
- IC50 [1]: 43.3 µM

SMILES: Cc1ncc(Cn2cc(COc3cccc(C(F)(F)F)c3)nn2)c(N)n1
- IC50 [1]: 32.7 µM

SMILES: CCOC(=O)c1ccc(OCc2cn(Cc3cnc(C)nc3N)nn2)cc1
- IC50 [1]: 28.8 µM

SMILES: COc1ccc(OCc2cn(Cc3cnc(C)nc3N)nn2)cc1
- IC50 [1]: 81.6 µM

SMILES: Cc1ncc(Cn2cc(COc3ccccc3[N+](=O)[O-])nn2)c(N)n1
- IC50 [1]: 36.3 µM

SMILES: Cc1ncc(Cn2cc(COc3ccc([N+](=O)[O-])cc3)nn2)c(N)n1
- inhibition of growth at 100 µg/mL (Botrytis cinerea): 37%
- growth inhibition (GI) [2]: 43%
- inhibition of growth at 100 µg/mL (Alternaria solani): 24%
- inhibition of growth at 100 µg/mL (Rhizoctonia solani): 24%
- inhibition of growth at 100 µg/mL (Alternaria alternata): 33%
- inhibition of growth at 100 µg/mL (Fusarium graminearum): 0%

SMILES: Cc1ncc(Cn2cc(COc3ccc([N+](=O)[O-])cc3[N+](=O)[O-])nn2)c(N)n1
- inhibition of growth at 100 µg/mL (Botrytis cinerea): 54%
- growth inhibition (GI) [2]: 42%
- inhibition of growth at 100 µg/mL (Alternaria solani): 0%
- inhibition of growth at 100 µg/mL (Rhizoctonia solani): 0%
- inhibition of growth at 100 µg/mL (Alternaria alternata): 0%
- inhibition of growth at 100 µg/mL (Fusarium graminearum): 48%
- IC50 [1]: 11.3 µM

SMILES: Cc1ncc(Cn2cc(COc3ccc(C(=O)O)cc3)nn2)c(N)n1
- inhibition of growth at 100 µg/mL (Botrytis cinerea): 67%
- growth inhibition (GI) [2]: 42%
- inhibition of growth at 100 µg/mL (Alternaria solani): 33%
- inhibition of growth at 100 µg/mL (Rhizoctonia solani): 0%
- inhibition of growth at 100 µg/mL (Alternaria alternata): 57%
- inhibition of growth at 100 µg/mL (Fusarium graminearum): 21%

SMILES: CC1COC(Cn2cncn2)(c2ccc(Oc3ccc(Cl)cc3)cc2Cl)O1 (configuration not stated) [DIFENOCONAZOLE]
- inhibition of growth at 100 µg/mL (Botrytis cinerea): 96%
- growth inhibition (GI) [2]: 97%
- inhibition of growth at 100 µg/mL (Alternaria solani): 100%
- inhibition of growth at 100 µg/mL (Rhizoctonia solani): 100%
- inhibition of growth at 100 µg/mL (Alternaria alternata): 100%
- inhibition of growth at 100 µg/mL (Fusarium graminearum): 98%

SMILES: COC(=O)Cc1ccc(OCc2cn(Cc3cnc(C)nc3N)nn2)cc1
- IC50 [1]: 102 µM

SMILES: Cc1ncc(Cn2nnc(COc3ccccc3)c2I)c(N)n1
- inhibition of growth at 100 µg/mL (Botrytis cinerea): 88%
- growth inhibition (GI) [2]: 45%
- inhibition of growth at 100 µg/mL (Alternaria solani): 57%
- inhibition of growth at 100 µg/mL (Rhizoctonia solani): 96%
- inhibition of growth at 100 µg/mL (Alternaria alternata): 23%
- inhibition of growth at 100 µg/mL (Fusarium graminearum): 59%
- IC50 [1]: 19.6 µM

SMILES: Cc1ncc(Cn2cc(COc3ccccc3)nn2)c(N)n1
- inhibition of growth at 100 µg/mL (Botrytis cinerea): 53%
- growth inhibition (GI) [2]: 40%
- inhibition of growth at 100 µg/mL (Alternaria solani): 25%
- inhibition of growth at 100 µg/mL (Rhizoctonia solani): 0%
- inhibition of growth at 100 µg/mL (Alternaria alternata): 43%
- inhibition of growth at 100 µg/mL (Fusarium graminearum): 0%

SMILES: Cc1ncc(Cn2nnc(COc3ccc([N+](=O)[O-])cc3)c2I)c(N)n1
- inhibition of growth at 100 µg/mL (Botrytis cinerea): 84%
- growth inhibition (GI) [2]: 35%
- inhibition of growth at 100 µg/mL (Alternaria solani): 66%
- inhibition of growth at 100 µg/mL (Rhizoctonia solani): 97%
- inhibition of growth at 100 µg/mL (Alternaria alternata): 59%
- inhibition of growth at 100 µg/mL (Fusarium graminearum): 68%
- IC50 [1]: 5.33 µM

SMILES: Cc1ncc(Cn2cc(COc3ccc([N+](=O)[O-])cc3Cl)nn2)c(N)n1
- inhibition of growth at 100 µg/mL (Botrytis cinerea): 44%
- growth inhibition (GI) [2]: 57%
- inhibition of growth at 100 µg/mL (Alternaria solani): 20%
- inhibition of growth at 100 µg/mL (Rhizoctonia solani): 31%
- inhibition of growth at 100 µg/mL (Alternaria alternata): 36%
- inhibition of growth at 100 µg/mL (Fusarium graminearum): 0%

SMILES: Cc1ccc(Cl)c(OCc2cn(Cc3cnc(C)nc3N)nn2)c1
- IC50 [1]: 29 µM

SMILES: Cc1ncc(Cn2cc(COc3ccc(Cl)cc3Cl)nn2)c(N)n1
- IC50 [1]: 18.7 µM

SMILES: Cc1ncc(Cn2cc(COc3ccc(Cl)cc3)nn2)c(N)n1
- inhibition of growth at 100 µg/mL (Botrytis cinerea): 73%
- growth inhibition (GI) [2]: 50%
- inhibition of growth at 100 µg/mL (Alternaria solani): 44%
- inhibition of growth at 100 µg/mL (Rhizoctonia solani): 23%
- inhibition of growth at 100 µg/mL (Alternaria alternata): 52%
- inhibition of growth at 100 µg/mL (Fusarium graminearum): 51%
- IC50 [1]: 26.4 µM
